Source: ChEMBL document CHEMBL2424622, “Development of amino-pyrimidine inhibitors of c-Jun N-terminal kinase (JNK): kinase profiling guided optimization of a 1,2,3-benzotriazole lead” (Bioorg Med Chem Lett, 2013)

Columns and labels:
[1] = target: Serine/threonine-protein kinase Nek7 (Homo sapiens, UniProt Q8TDX7); experiment: Competitive binding affinity to NEK7 (unknown origin) at 10 uM in presence of ATP relative to control
[2] = target: T1, NUAK family SNF1-like kinase 2 (Homo sapiens) (UniProt Q9H093); experiment: Competitive binding affinity to SNARK (unknown origin) at 10 uM in presence of ATP relative to control
T1 sequence (whole entry): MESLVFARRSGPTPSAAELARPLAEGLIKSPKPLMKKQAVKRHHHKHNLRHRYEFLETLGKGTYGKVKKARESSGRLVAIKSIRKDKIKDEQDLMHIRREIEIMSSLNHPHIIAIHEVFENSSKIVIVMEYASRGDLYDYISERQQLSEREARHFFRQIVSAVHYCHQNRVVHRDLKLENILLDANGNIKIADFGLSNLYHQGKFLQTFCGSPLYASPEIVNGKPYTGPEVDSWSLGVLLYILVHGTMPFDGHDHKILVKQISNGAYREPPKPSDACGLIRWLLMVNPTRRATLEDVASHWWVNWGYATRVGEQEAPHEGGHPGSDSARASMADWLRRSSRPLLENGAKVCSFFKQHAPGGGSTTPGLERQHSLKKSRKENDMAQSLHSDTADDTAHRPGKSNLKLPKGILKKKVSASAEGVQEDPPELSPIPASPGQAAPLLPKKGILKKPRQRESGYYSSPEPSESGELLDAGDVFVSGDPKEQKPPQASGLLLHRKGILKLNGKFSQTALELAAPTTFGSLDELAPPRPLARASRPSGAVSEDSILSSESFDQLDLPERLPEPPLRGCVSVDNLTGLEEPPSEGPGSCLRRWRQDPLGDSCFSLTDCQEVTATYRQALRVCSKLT

[3] = target: T2, Ankyrin repeat and protein kinase domain-containing protein 1 (Homo sapiens) (UniProt Q8NFD2); experiment: Competitive binding affinity to ANKK1 (unknown origin) at 10 uM in presence of ATP relative to control
T2 sequence (whole entry): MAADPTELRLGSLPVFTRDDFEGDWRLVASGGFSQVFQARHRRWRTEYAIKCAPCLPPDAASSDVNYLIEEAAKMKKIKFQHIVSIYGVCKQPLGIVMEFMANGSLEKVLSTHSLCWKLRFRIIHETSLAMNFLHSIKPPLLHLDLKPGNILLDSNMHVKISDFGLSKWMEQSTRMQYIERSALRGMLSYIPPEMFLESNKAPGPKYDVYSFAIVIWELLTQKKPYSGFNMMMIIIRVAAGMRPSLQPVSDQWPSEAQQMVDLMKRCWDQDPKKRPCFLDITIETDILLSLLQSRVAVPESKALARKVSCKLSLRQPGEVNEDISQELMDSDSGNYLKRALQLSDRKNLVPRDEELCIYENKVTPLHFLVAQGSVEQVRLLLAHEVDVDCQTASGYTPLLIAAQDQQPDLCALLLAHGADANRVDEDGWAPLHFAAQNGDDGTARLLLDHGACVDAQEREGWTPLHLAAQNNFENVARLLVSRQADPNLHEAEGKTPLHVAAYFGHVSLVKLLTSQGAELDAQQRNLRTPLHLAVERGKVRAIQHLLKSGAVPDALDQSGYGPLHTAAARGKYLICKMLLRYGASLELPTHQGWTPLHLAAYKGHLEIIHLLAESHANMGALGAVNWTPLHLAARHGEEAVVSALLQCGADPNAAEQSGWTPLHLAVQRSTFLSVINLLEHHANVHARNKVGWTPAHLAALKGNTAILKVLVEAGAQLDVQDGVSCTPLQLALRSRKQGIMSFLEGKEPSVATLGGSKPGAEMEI

[4] = target: T3, Mitogen-activated protein kinase kinase kinase kinase 3 (Homo sapiens) (UniProt Q8IVH8); experiment: Competitive binding affinity to MAP4K3 (unknown origin) at 10 uM in presence of ATP relative to control
T3 sequence (whole entry): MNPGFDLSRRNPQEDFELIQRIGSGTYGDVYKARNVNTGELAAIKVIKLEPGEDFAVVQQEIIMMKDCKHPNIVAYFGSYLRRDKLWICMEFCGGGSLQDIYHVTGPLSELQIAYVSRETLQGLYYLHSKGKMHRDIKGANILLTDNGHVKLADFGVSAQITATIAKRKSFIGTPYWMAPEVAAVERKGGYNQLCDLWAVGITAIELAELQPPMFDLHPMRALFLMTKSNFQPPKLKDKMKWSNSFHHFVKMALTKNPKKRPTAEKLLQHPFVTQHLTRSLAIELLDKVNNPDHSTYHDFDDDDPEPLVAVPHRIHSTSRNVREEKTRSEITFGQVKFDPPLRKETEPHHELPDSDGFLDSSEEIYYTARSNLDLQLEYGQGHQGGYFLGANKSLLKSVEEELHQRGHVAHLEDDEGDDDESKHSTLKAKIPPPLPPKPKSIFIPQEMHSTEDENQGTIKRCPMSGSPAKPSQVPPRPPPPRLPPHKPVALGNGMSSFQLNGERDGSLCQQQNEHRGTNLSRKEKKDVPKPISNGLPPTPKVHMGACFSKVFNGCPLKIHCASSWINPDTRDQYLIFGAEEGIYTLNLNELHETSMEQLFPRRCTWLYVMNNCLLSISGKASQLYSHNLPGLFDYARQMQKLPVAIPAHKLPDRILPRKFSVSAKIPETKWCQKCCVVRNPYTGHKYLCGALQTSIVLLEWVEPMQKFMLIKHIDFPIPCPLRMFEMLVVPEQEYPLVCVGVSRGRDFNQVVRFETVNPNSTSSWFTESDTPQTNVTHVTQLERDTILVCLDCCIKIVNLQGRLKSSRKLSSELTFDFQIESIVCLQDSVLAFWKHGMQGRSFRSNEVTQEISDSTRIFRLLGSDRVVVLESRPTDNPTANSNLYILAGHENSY

[5] = target: Casein kinase II subunit alpha' (Homo sapiens) (UniProt P19784); experiment: Competitive binding affinity to CSNK2A2 (unknown origin) at 10 uM in presence of ATP relative to control
Summary of the method: (§1)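 In vitro ATP-site competition binding assay across a diverse panel of 128 kinases, with each compound tested at a single concentration. Kinase binding is expressed relative to control.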

[6] = target: Protein kinase C eta type (Homo sapiens) (UniProt P24723); experiment: Competitive binding affinity to PRKCH (unknown origin) at 10 uM in presence of ATP relative to control
[7] = target: Aurora kinase B (Homo sapiens) (UniProt Q96GD4); experiment: Competitive binding affinity to AURKB (unknown origin) at 10 uM in presence of ATP relative to control; summary of the method: as §1
[8] = target: Wee1-like protein kinase (Homo sapiens) (UniProt P30291); experiment: Competitive binding affinity to WEE1 (unknown origin) at 10 uM in presence of ATP relative to control
[9] = target: Mitogen-activated protein kinase kinase kinase 20 (Homo sapiens) (UniProt Q9NYL2); experiment: Competitive binding affinity to ZAK (unknown origin) at 10 uM in presence of ATP relative to control

Compound | inhibition [1] [%] | inhibition [2] [%] | inhibition [3] [%] | inhibition [4] [%] | inhibition [5] [%] | inhibition [6] [%] | inhibition [7] [%] | inhibition [8] [%] | inhibition [9] [%]
CS(=O)(=O)CCCOc1cccc2c1ccn2-c1ccnc(N[C@H]2CC[C@H](C(=O)N3CCC(O)CC3)CC2)n1 | > 85 | > 85 |  |  |  |  |  |  | 
O[C@H]1CC[C@H](Nc2nccc(-n3ccc4ccccc43)n2)CC1 | < 50 | < 50 | < 50 | < 50 | < 50 | < 50 | < 50 | < 50 | < 50
O[C@H]1CC[C@H](Nc2nccc(-n3nnc4ccccc43)n2)CC1 | 93 | 94 | 69 | < 50 | < 50 | < 50 | 68 | < 50 | 76
O[C@H]1CC[C@H](Nc2nccc(-n3ncc4ccccc43)n2)CC1 | < 50 | 78 | < 50 | < 50 | 86 | < 50 | < 50 | < 50 | < 50
O[C@H]1CC[C@H](Nc2nccc(-c3n[nH]c4ccccc34)n2)CC1 |  |  |  | 97 | 98 | < 50 | 91 |  | 
